Source: ChEMBL document CHEMBL3792300, “Tuning Side Arm Electronics in Unsymmetrical Cyclotriazadisulfonamide (CADA) Endoplasmic Reticulum (ER) Translocation Inhibitors to Improve their Human Cluster of Differentiation 4 (CD4) Receptor Down-Modulating Potencies” (J Med Chem, 2016)

How the values were obtained:
[1] = test system: Human immunodeficiency virus 1; test: Antiviral activity against CXCR4 using HIV-1 NL4.3 infected in human MT4 cells assessed as reduction of viral replication preincubated for 15 mins with cells followed by viral infection measured after 4 days by MTS/PES method; assay type: functional, organism-based; conditions: Human immunodeficiency virus 1, NL4.3, MT4
Summary of the method: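 MT-4 T cells at 3.75×10⁵ cells/mL in RPMI 1640 with 10% FBS and 2 mM L-glutamine, exposed to compounds for 15 min, then infected with HIV-1 NL4.3 (30 pg/well) at 37 °C. After 4 days, viability by MTS/PES absorbance at 490 and 700 nm, used to derive IC50 for viral replication. Mean ± SD, n = 2 or 3.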

[2] = Binding affinity to human CD4 signal peptide expressed in CHO cells assessed as down-modulation of YFP-fused CD4 expression after 24 hrs by flow cytometric analysis; assay type: cell-based
Summary of the method: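 CHO cells stably expressing human CD4 fused C-terminally to YFP, treated 24 h at 37 °C with 1:5 serial dilutions. Washed, fixed in 1% formaldehyde, flow cytometry with 488 nm excitation and YFP in FL-1. YFP median fluorescence as % of untreated cells after subtracting non-transfected background. IC50 = 50% decrease; mean ± SD, n ≥ 3.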

MT4 = test: Cytotoxicity against human MT4 cells after 48 hrs by MTS/PES method; assay type: cell-based; conditions: mt4, 48 h
Summary of the method: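 MT-4 cells at 10⁴ per well in DMEM with 10% FBS and 10 mM HEPES, incubated with compounds 48 h at 37 °C. Viability by MTS/PES; CC50 taken as the concentration reducing viability by 50%.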

CHO = test: Binding affinity to human CD4 signal peptide expressed in CHO cells assessed as down-modulation of YFP-fused CD4 expression at 50 uM after 24 hrs by flow cytometric analysis; assay type: cell-based
Summary of the method: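 Stably CD4-YFP-expressing CHO cells, 24 h at 37 °C, 50 μM as the highest concentration tested. Washed, fixed in 1% formaldehyde, YFP read by flow cytometry (488 nm, FL-1). Median fluorescence versus untreated cells, background of non-transfected cells subtracted. Given as % CD4 down-modulation at 50 μM.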

| SMILES | IC50 [1] | IC50 [2] | CC50 (MT4) | pIC50 [2] | Activity (CHO) |
| --- | --- | --- | --- | --- | --- |
| C=C1CN(C(=O)c2ccc(N)cc2)CCCN(Cc2ccccc2)CCCN(S(=O)(=O)c2ccc(C)cc2)C1 | > 10 µM | > 50 µM | 13.7 µM |  |  |
| C=C1CN(S(=O)(=O)c2ccc(C)cc2)CCCN(CC2CCCCC2)CCCN(S(=O)(=O)c2ccc(OCCCC)cc2)C1 | 1.95 µM | 1.1 µM | 13.2 µM |  |  |
| C=C1CN(S(=O)(=O)c2ccc(C)cc2)CCCN(Cc2ccccc2)CCCN(S(=O)(=O)c2ccc(SC)cc2)C1.Cl | 1.44 µM | 0.23 µM | > 150 µM | 6.64 |  |
| C=C1CN(C(=O)c2ccc(C)cc2)CCCN(Cc2ccccc2)CCCN(S(=O)(=O)c2ccc(C)cc2)C1 | 3.95 µM | 3.78 µM | 19.9 µM |  |  |
| C=C1CN(S(=O)(=O)c2ccc(C)cc2)CCCN(Cc2ccccc2)CCCN(S(=O)(=O)c2ccc(C)cc2)C1 |  |  |  | 6.4 |  |
| C=C1CN(S(=O)(=O)c2ccc(C)cc2)CCCN(Cc2ccccc2)CCCN(S(=O)(=O)c2ccc([N+](=O)[O-])cc2)C1.Cl | 35.9 µM | 5.25 µM | > 150 µM | 5.28 |  |
| C=C1CN(S(=O)(=O)c2ccc(C)cc2)CCCN(CC2CCCCC2)CCCN(S(=O)(=O)c2ccc(-n3cccc3)cc2)C1 | 1.25 µM | 0.18 µM | 48 µM |  |  |
| C=C1CN(S(=O)(=O)c2ccc(C)cc2)CCCN(CC2CCCCC2)CCCN(S(=O)(=O)c2ccc(N3CCOCC3)cc2)C1 | 0.36 µM | 0.13 µM | > 150 µM |  |  |
| C=C1CN(S(=O)(=O)c2ccc(C)cc2)CCCN(CC2CCCCC2)CCCN(S(=O)(=O)c2ccc(O)cc2)C1 |  | 1.14 µM | > 150 µM |  |  |
| C=C1CN(C(=O)c2ccc(OC)cc2)CCCN(Cc2ccccc2)CCCN(S(=O)(=O)c2ccc(C)cc2)C1 | 3.86 µM | 4.22 µM | 23.6 µM |  |  |
| C=C1CN(S(=O)(=O)c2ccc(C)cc2)CCCN(Cc2ccccc2)CCCN(S(=O)(=O)c2cccc(N(C)C)c2)C1.Cl | > 50 µM | 0.79 µM | > 150 µM | 6.1 |  |
| C=C1CNCCCN(Cc2ccccc2)CCCN(S(=O)(=O)c2ccc(C)cc2)C1 |  | > 50 µM | > 150 µM |  | 20% |
| C=C1CN(S(=O)(=O)c2ccc(C)cc2)CCCN(Cc2ccccc2)CCCN(S(=O)(=O)c2ccn(C)c2)C1.Cl | > 50 µM | 3.17 µM | > 150 µM | 5.5 |  |
| C=C1CN(S(=O)(=O)c2ccc(C)cc2)CCCN(CC2CCCCC2)CCCN(S(=O)(=O)c2ccc(OCCCN3C(=O)c4ccccc4C3=O)cc2)C1 |  | 0.75 µM | 32.2 µM |  |  |
| C=C1CN(S(=O)(=O)c2ccc(C)cc2)CCCN(Cc2ccccc2)CCCN(S(=O)(=O)c2ccc(F)cc2)C1.Cl | 4.66 µM | 0.92 µM | > 150 µM | 6.04 |  |
| C=C1CN(S(=O)(=O)c2ccc(C)cc2)CCCN(CC2CCCCC2)CCCN(S(=O)(=O)c2ccc(N(C)C)cc2)C1 | 0.18 µM | 0.063 µM | 44 µM |  |  |
| C=C1CN(C(=O)c2ccccc2)CCCN(Cc2ccccc2)CCCN(S(=O)(=O)c2ccc(C)cc2)C1 | > 10 µM | 7.32 µM | 15.8 µM |  |  |
| C=C1CN(S(=O)(=O)c2ccc(C)cc2)CCCN(Cc2ccccc2)CCCN(S(=O)(=O)N(C)C)C1 | 12.8 µM | 1.58 µM | > 150 µM |  |  |
| C=C1CN(C(=O)c2ccc([N+](=O)[O-])cc2)CCCN(Cc2ccccc2)CCCN(S(=O)(=O)c2ccc(C)cc2)C1 | > 50 µM | > 50 µM | > 150 µM |  | 39% |
| C=C1CN(S(=O)(=O)c2ccc(C)cc2)CCCN(Cc2ccccc2)CCCN(S(=O)(=O)c2ccc3c(c2)OCO3)C1.Cl | 14.2 µM | 1.06 µM | > 150 µM | 5.97 |  |

| SMILES | IC50 [1] | IC50 [2] | CC50 (MT4) | pIC50 [2] | Activity (CHO) |
| --- | --- | --- | --- | --- | --- |
| C=C1CN(S(=O)(=O)c2ccc(C)cc2)CCCN(Cc2ccccc2)CCCN(S(=O)(=O)c2ccc(OC)cc2)C1.Cl | 0.55 µM | 0.29 µM | > 150 µM | 6.54 |  |
| C=C1CN(S(=O)(=O)c2ccc(C)cc2)CCCN(Cc2ccccc2)CCCN(S(=O)(=O)c2ccc(N(C)C)cc2)C1.Cl | 0.62 µM | 0.17 µM | > 150 µM | 6.77 |  |
| C=C1CN(S(=O)(=O)c2ccc(C)cc2)CCCN(Cc2ccccc2)CCCN(S(=O)(=O)c2ccc(OC(F)(F)F)cc2)C1.Cl | 3.26 µM | 1.2 µM | > 150 µM | 5.92 |  |
| C=C1CN(S(=O)(=O)c2ccc(C)cc2)CCCN(Cc2ccccc2)CCCN(S(=O)(=O)N2CCOCC2)C1.Cl | 8.99 µM | 1.08 µM | > 150 µM | 5.97 |  |
| C=C1CN(S(=O)(=O)c2ccc(C)cc2)CCCN(CC2CCCCC2)CCCN(S(=O)(=O)c2ccc(OCCCN)cc2)C1 |  | > 50 µM | 11.6 µM |  |  |
| C=C1CN(S(=O)(=O)c2ccc(C)cc2)CCCN(Cc2ccccc2)CCCN(S(=O)(=O)c2ccc(OC)cc2OC)C1.Cl | 7 µM | 1.35 µM | > 150 µM | 5.87 |  |
| C=C1CN(S(=O)(=O)c2ccc(C)cc2)CCCN(Cc2ccccc2)CCCN(S(=O)(=O)c2ccc(OC(=S)N(C)C)cc2)C1.Cl | > 50 µM | 6.28 µM | 106 µM | 5.2 |  |
| C=C1CN(S(=O)(=O)c2ccccc2)CCCN(Cc2ccccc2)CCCN(S(=O)(=O)c2ccc(C)cc2)C1.Cl | > 50 µM | 1.46 µM | > 150 µM | 5.84 |  |
| C=C1CN(S(=O)(=O)c2ccc(C)cc2)CCCN(Cc2ccccc2)CCCN(S(=O)(=O)c2ccc(N)cc2)C1.Cl | 7.72 µM | 2.42 µM | 63.4 µM | 5.62 |  |
| C=C1CN(S(=O)(=O)c2ccc(C)cc2)CCCN(CC2CCCCC2)CCCN(S(=O)(=O)c2ccc(OCC)cc2)C1 | 0.62 µM | 0.19 µM | 19.6 µM |  |  |
| C=C1CN(S(=O)(=O)c2ccc(C)cc2)CCCN(Cc2ccccc2)CCCN(S(=O)(=O)c2ccc(OC)c(OC)c2)C1.Cl | 0.86 µM | 0.31 µM | > 150 µM | 6.51 |  |
| C=C1CN(S(=O)(=O)c2ccc(C)cc2)CCCN(Cc2ccccc2)CCCN(S(=O)(=O)c2cccc(N)c2)C1.Cl | 6.22 µM | 1.02 µM | > 150 µM | 5.99 |  |
| C=C1CN(S(=O)(=O)c2ccc(C)cc2)CCCN(Cc2ccccc2)CCCN(S(=O)(=O)c2ccccc2N)C1.Cl | 6.93 µM | 2.12 µM | 70.3 µM | 5.66 |  |
| C=C1CN(S(=O)(=O)c2ccc(C)cc2)CCCN(Cc2ccccc2)CCCN(S(=O)(=O)c2ccc3ccccc3c2)C1.Cl | 1.35 µM | 0.55 µM | > 150 µM | 6.26 |  |
| C=C1CN(S(=O)(=O)c2ccc(C)cc2)CCCN(Cc2ccccc2)CCCN(S(=O)(=O)c2ccc(O)cc2)C1.Cl | 2.84 µM | 3.58 µM | 13.6 µM | 5.45 |  |
| C=C1CN(S(=O)(=O)c2ccc(C)cc2)CCCN(CC2CCCCC2)CCCN(S(=O)(=O)c2ccc(OC)cc2)C1 | 0.49 µM | 0.15 µM | 99 µM |  |  |
| C#CCOc1ccc(S(=O)(=O)N2CCCN(Cc3ccccc3)CCCN(S(=O)(=O)c3ccc(C)cc3)CC(=C)C2)cc1.Cl | 0.55 µM | 0.46 µM | > 150 µM | 6.34 |  |
| C=C1CN(S(=O)(=O)c2ccc(C)cc2)CCCN(Cc2ccccc2)CCCN(S(=O)(=O)c2cccc([N+](=O)[O-])c2)C1.Cl | > 50 µM | 2.02 µM | > 150 µM | 5.69 |  |
| C=C1CN(S(=O)(=O)c2ccc(C)cc2)CCCN(Cc2ccccc2)CCCN(S(=O)(=O)c2ccccc2[N+](=O)[O-])C1.Cl | 27.7 µM | 0.7 µM | > 150 µM | 6.15 |  |
| C=C1CN(S(=O)(=O)c2ccc(C)cc2)CCCN(CC2CCCCC2)CCCN(S(=O)(=O)c2ccc(N)cc2)C1 | > 10 µM | 1 µM | 10.6 µM |  |  |
